The nature of assay [1]: reducers of endogenous Her2 protein level, primary screen, SKBR3 breast tumor cells, AlphaScreen, ATP viability (AID 461;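 active = Her2 level under about 52% in both replicate screens, with viability over 70% of control, limit read from the data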;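 as to Her2 level: lower value means less Her2 protein in the cells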;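 as to viability: percent of carrier control wells set as 100% viability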). As to conditions: 18-24 h, measured here: SKBR3 viability, ATP luminescence, at 10 µM.
For assay [2], the target named is Receptor tyrosine-protein kinase erbB-2 (Homo sapiens) (UniProt P04626). The description is as above. As to conditions: 18-24 h, at 10 µM, stronger effect = lower value.
Assay [3] is described as follows: SK-BR-3 cell growth inhibitors, pilot screen, 24 h, human (AID 572;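 active = viability at or below 10% of carrier control in both of two separate runs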;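 also: compound exposure lasted between 18 and 24 h rather than exactly 24 h; 100% = carrier-treated control wells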). As to conditions: SK-BR-3 viability, CellTiter-Glo luminescence, at 10 µM, stronger effect = lower value.
Assay [4] in a line: HUVEC growth inhibition – cell-based, human, primary screen (AID 575;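 active = viability at or below 30% in both replicate assays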;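 also: 100% = median of untreated cell wells with 0.1% DMSO on each plate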). The settings on record: HUVEC proliferation, CellTiter-Glo luminescence, 72 h; at 10 µM; stronger effect = lower value. The method, boiled down:
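Assay system: Primary human umbilical vein endothelial cells | Quantity: 1250 cells per well | Medium: Supplemented EBM, 2% fetal bovine serum | Detection: CellTiter-Glo luminescence measuring cellular ATP | Read-out: % viability vs DMSO wells | Plate: Collagen-coated 384-well format | Times: 72 h exposure, 37 °C, 5% CO2, 30 min RT equilibration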

Assay [5] is described as follows: reversal of MRP1-mediated doxorubicin resistance, pilot screen, H69AR cells, doxorubicin co-treatment (AID 601;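 active = viability loss from added drug above about 55%, and viability with drug at most 40%, in both replicates, limit read from the data, passing the limit was not always enough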). As to conditions: CellTiter-Glo, 72 h, at 10 µM; for differential viability (reversal): stronger effect = higher value.
Assay [6] is described as follows: 384-well plate pilot, post-Golgi transport modulator project, inhibition of yeast transport mutant growth (AID 636; in the data active = inhibition above about 31%). The settings on record: absorbance 615 nm, about 18 h, stronger effect = higher value.
Assay [7] can be described thus: growth suppression of yeast trafficking mutant, preliminary HTS, modulators of trafficking downstream of Golgi apparatus project, 1536-format plate, OD 615 nm (AID 637). As to conditions: yeast transport mutant growth, absorbance 615 nm, 18 h; stronger effect = higher value.
[8] abbreviates: H69AR cells + 2 uM doxorubicin, measured here: viability with 2 uM doxorubicin, stronger effect = lower value.
[9] abbreviates: H69AR cells, compound alone cytotoxicity.

Active and inactive are the calls of the source. Rule as the data show it, unless noted: active = inhibition above about 30%; inactive = the rest.

Sequence of Receptor tyrosine-protein kinase erbB-2 (Homo sapiens) (P04626 whole entry, looked up): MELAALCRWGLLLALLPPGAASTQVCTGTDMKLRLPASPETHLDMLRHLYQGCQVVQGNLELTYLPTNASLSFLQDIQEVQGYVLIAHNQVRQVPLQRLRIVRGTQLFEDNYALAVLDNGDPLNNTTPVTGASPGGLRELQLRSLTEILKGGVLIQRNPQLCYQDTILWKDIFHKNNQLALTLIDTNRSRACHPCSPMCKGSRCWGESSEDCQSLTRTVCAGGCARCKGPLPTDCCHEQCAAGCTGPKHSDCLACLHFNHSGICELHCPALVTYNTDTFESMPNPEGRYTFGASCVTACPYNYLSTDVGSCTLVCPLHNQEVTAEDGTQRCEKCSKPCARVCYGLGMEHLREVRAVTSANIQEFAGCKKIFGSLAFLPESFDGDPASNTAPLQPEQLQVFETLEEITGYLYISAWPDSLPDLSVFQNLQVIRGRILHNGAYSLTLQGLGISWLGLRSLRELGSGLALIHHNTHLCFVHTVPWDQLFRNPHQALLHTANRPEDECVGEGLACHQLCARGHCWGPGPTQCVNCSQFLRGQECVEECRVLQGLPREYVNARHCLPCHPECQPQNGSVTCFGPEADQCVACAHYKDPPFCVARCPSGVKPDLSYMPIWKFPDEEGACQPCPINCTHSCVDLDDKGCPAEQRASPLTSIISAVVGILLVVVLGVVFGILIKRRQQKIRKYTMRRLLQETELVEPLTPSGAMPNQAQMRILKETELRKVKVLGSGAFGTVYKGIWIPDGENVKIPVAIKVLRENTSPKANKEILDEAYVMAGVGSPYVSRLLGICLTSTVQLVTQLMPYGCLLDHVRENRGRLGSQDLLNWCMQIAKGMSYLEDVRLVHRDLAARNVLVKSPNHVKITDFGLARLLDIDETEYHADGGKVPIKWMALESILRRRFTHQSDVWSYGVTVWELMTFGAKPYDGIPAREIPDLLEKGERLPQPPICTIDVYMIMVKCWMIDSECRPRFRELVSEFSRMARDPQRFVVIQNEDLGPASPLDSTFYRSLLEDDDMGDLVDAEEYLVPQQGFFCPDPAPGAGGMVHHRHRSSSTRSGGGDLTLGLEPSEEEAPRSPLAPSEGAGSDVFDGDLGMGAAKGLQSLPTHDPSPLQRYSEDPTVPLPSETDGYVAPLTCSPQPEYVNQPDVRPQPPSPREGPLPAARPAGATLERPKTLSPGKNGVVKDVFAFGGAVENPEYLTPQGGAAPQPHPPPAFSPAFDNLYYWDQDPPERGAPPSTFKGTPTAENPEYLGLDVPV

For `CC(=O)N1CCN(c2ccc(NC(=O)c3ccc(C(C)(C)C)cc3)cc2)CC1`, the viability is 74.5% in assay [1]; 74.5% (inactive) in assay [3]; 38.7% (inactive) in assay [4]; 56.6% in assay [5] (setting [8]); 44.2% in assay [5] (setting [9]). For the same compound, the Her2 level in assay [2] is 94% (inactive). Moreover, in assay [5] (H69AR cells + 2 uM doxorubicin), the differential viability (reversal) is -12.4% (inactive). Besides, the inhibition in assay [6] was -6.08% (inactive); in assay [7], -11.3% (inactive).

Consider `C/C(Cl)=C/Cn1c(SCc2ccc(Cl)cc2)nc2c1c(=O)[nH]c(=O)n2C`, for which the viability was 102% in assay [1]; 102% (inactive) in assay [3]; 78.8% (inactive) in assay [4]; 60.4% in assay [5] (setting [8]); 54.3% in assay [5] (setting [9]). Also, in assay [2], the Her2 level is 110% (inactive). In assay [5] (H69AR cells + 2 uM doxorubicin), the differential viability (reversal) is -6.12% (inactive). In addition, the inhibition in assay [6] is -1.33% (inactive); in assay [7] it was -7.1% (inactive).

`Cc1ccc(C)c(S(=O)(=O)C(C#N)c2nc3ccccc3nc2N2CC(C)OC(C)C2)c1` (centres undefined): the viability was 91% in assay [1]; 91% (inactive) in assay [3]; 52.2% (inactive) in assay [4]; 70.7% in assay [5] (setting [8]); 60.4% in assay [5] (setting [9]). Also, in assay [2], the Her2 level was 77% (inactive). Further, the differential viability (reversal) in assay [5] (H69AR cells + 2 uM doxorubicin) was -10.3% (inactive). Also, the inhibition in assay [6] is 0.52% (inactive); in assay [7], 16.7% (inactive).

For `C=CCn1c(COc2ccc(Cl)cc2)nnc1SCC(=O)N1CC(=O)Nc2ccccc21`, the viability in assay [1] is 92%; in assay [3], 92% (inactive); in assay [4], 65.5% (inactive); in assay [5] (setting [8]), 73.5%; in assay [5] (setting [9]), 62.7%. For the same compound, the Her2 level in assay [2] was 76.5% (inactive). In assay [5] (H69AR cells + 2 uM doxorubicin), the differential viability (reversal) was -10.9% (inactive). Besides, the inhibition is -5.2% (inactive) in assay [6] and -3.02% (inactive) in assay [7].

Turning to `C=CCSC1=C(C#N)C(c2ccccc2C)CC(=O)N1` (centres undefined), the viability is 95.5% in assay [1]; 95.5% (inactive) in assay [3]; 89% (inactive) in assay [4]; 10.6% in assay [5] (setting [8]); 10.1% in assay [5] (setting [9]). For the same compound, in assay [2], the Her2 level was 99% (inactive). Also, the differential viability (reversal) in assay [5] (H69AR cells + 2 uM doxorubicin) is -0.42% (inactive). Further, the results for the inhibition in assay [6] and in assay [7] were -2.21% (inactive) and -2.38% (inactive), respectively.

As for `CCOC(=O)N1CCN(CCC(=O)c2ccc(Cl)cc2)CC1`, the viability in assay [1] is 106%; in assay [3], 106% (inactive); in assay [4] it was 86.4% (inactive); in assay [5] (setting [8]) it was 17.9%; in assay [5] (setting [9]) it was 12.8%. Further, the Her2 level in assay [2] was 89.5% (inactive). For the same compound, in assay [5] (H69AR cells + 2 uM doxorubicin), the differential viability (reversal) was -5.11% (inactive). Besides, the results for the inhibition in assay [6] and in assay [7] were -2.99% (inactive) and -6.51% (inactive), respectively.

Turning to `CCOC(=O)c1ccc(N2C(=O)CC(Sc3nnc(C)s3)C2=O)cc1` (centres undefined), the viability in assay [1] is 103%; in assay [3], 103% (inactive); in assay [4], 102% (inactive); in assay [5] (setting [8]), 46.2%; in assay [5] (setting [9]), 51%. The Her2 level in assay [2] was 100% (inactive). In assay [5] (H69AR cells + 2 uM doxorubicin), the differential viability (reversal) was 4.82% (inactive). Also, the inhibition in assay [6] is -8.4% (inactive); in assay [7], -6.67% (inactive).

For the compound `Cn1c(Cc2ccccc2)nnc1SCC(=O)c1ccc(Br)s1`, the viability in assay [1] is 97.5%; in assay [3], 97.5% (inactive); in assay [4], 81.4% (inactive); in assay [5] (setting [8]), 53.9%; in assay [5] (setting [9]), 49.4%. Moreover, the Her2 level in assay [2] was 83.5% (inactive). Besides, in assay [5] (H69AR cells + 2 uM doxorubicin), the differential viability (reversal) was -4.43% (inactive). Moreover, the inhibition in assay [6] is -2.08% (inactive); in assay [7] it was -5.4% (inactive).

On to `Cc1ccc2c(c1)c1c(n2CC(O)Cn2c(C)nc3ccccc32)/C(=N\O)CCC1` (centres undefined), for which the viability was 108% in assay [1]; 108% (inactive) in assay [3]; 1.52% (active) in assay [4]; 44.1% in assay [5] (setting [8]); 31.5% in assay [5] (setting [9]). In assay [2], the Her2 level is 76.5% (inactive). Moreover, the differential viability (reversal) in assay [5] (H69AR cells + 2 uM doxorubicin) is -12.7% (inactive). For the same compound, the figures for the inhibition in assay [6] and in assay [7] were -4.27% (inactive) and 15.4% (inactive), respectively.

With `O=C(NCc1ccc2c(c1)OCO2)c1cccc2c1C(=O)N(C1CCCCC1)C2`, the viability in assay [1] is 102%; in assay [3], 102% (inactive); in assay [4] it was 87% (inactive); in assay [5] (setting [8]), 71.9%; in assay [5] (setting [9]), 59.2%. Besides, the Her2 level in assay [2] was 72.5% (inactive). Besides, the differential viability (reversal) in assay [5] (H69AR cells + 2 uM doxorubicin) was -12.7% (inactive). Besides, the values for the inhibition in assay [6] and in assay [7] were -0.38% (inactive) and 2.83% (inactive), respectively.

In the case of `COc1ccc(N2C(=O)C(Cl)=C(Nc3c(C)n(C)n(-c4ccccc4)c3=O)C2=O)cc1`, the viability in assay [1] is 94%; in assay [3], 94% (inactive); in assay [4] it was 81.1% (inactive); in assay [5] (setting [8]) it was 35.3%; in assay [5] (setting [9]), 45.3%. In addition, the Her2 level in assay [2] was 68% (inactive). Also, in assay [5] (H69AR cells + 2 uM doxorubicin), the differential viability (reversal) is 10% (inactive). Besides, the inhibition in assay [6] is -1.71% (inactive); in assay [7], -6.03% (inactive).

Regarding `CCOC(=O)c1oc2ccccc2c1NC(=O)c1cccc(OC)c1OC`, the viability in assay [1] was 96.5%; in assay [3], 96.5% (inactive); in assay [4] it was 51% (inactive); in assay [5] (setting [8]) it was 88.2%; in assay [5] (setting [9]) it was 19.6%. Moreover, the Her2 level in assay [2] was 100% (inactive). In addition, in assay [5] (H69AR cells + 2 uM doxorubicin), the differential viability (reversal) is -68.6% (inactive). Besides, the inhibition in assay [6] is -2.99% (inactive); in assay [7] it was -2.22% (inactive).

Consider `Cc1ccc2cc(CN(CCN3CCCC3)C(=O)Nc3ccc(F)cc3)c(=O)[nH]c2c1C`, for which the viability in assay [1] is 94.5%; in assay [3], 94.5% (inactive); in assay [4] it was 38.8% (inactive); in assay [5] (setting [8]), 25.6%; in assay [5] (setting [9]), 13.5%. Further, in assay [2], the Her2 level was 81% (inactive). For the same compound, the differential viability (reversal) in assay [5] (H69AR cells + 2 uM doxorubicin) is -12.2% (inactive). The inhibition is 0.52% (inactive) in assay [6] and -0.79% (inactive) in assay [7].

With `CCOC(=O)c1c(C)oc2c1c(C(c1ccncc1)N1CCOCC1)c(O)c1ccccc12` (centres undefined), the viability in assay [1] was 104%; in assay [3], 104% (inactive); in assay [4], 9.39% (active); in assay [5] (setting [8]) it was 6.38%; in assay [5] (setting [9]), 1.11%. Besides, in assay [2], the Her2 level was 85% (inactive). Moreover, in assay [5] (H69AR cells + 2 uM doxorubicin), the differential viability (reversal) is -5.27% (inactive). Also, the values for the inhibition in assay [6] and in assay [7] were -0.13% (inactive) and -3.49% (inactive), respectively.

On to `CCn1c2ccccc2c2cc(NC(=O)Cc3ccc(S(=O)(=O)N4CCOCC4)s3)ccc21`, for which the viability in assay [1] was 83%; in assay [3] it was 83% (inactive); in assay [4] it was 9.02% (active); in assay [5] (setting [8]) it was 60.2%; in assay [5] (setting [9]) it was 50.1%. In addition, in assay [2], the Her2 level is 76.5% (inactive). For the same compound, the differential viability (reversal) in assay [5] (H69AR cells + 2 uM doxorubicin) was -10.1% (inactive). Further, the inhibition in assay [6] is -1.84% (inactive); in assay [7], -2.73% (inactive).

`CCOC(=O)c1c(C)[nH]c(C(=O)COC(=O)c2ccc(F)c(S(=O)(=O)N3CCOCC3)c2)c1C`: the viability in assay [1] is 88.5%; in assay [3], 88.5% (inactive); in assay [4], 62.4% (inactive); in assay [5] (setting [8]), 52.5%; in assay [5] (setting [9]), 63.9%. In assay [2], the Her2 level was 79.5% (inactive). Moreover, in assay [5] (H69AR cells + 2 uM doxorubicin), the differential viability (reversal) is 11.4% (inactive). Also, the values for the inhibition in assay [6] and in assay [7] were -5.47% (inactive) and -1.97% (inactive), respectively.
